Source: PubChem
TRPC4 PAM = positive allosteric modulators of TRPC4, primary screen, cell-based, mouse TRPC4beta, HEK293 mu-opioid, Fluo-4 calcium; B-score at 10 µM; DAMGO EC20, Fluo-4 Ca2+ flux; active compounds read high; hit rate 0.42% among 310,000;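 active = B-score of calcium response area above 5 SD of library B-scores, with initial fluorescence ratio within 5 SD of library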;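 note: B-score of integrated fluorescence ratio over time as area under calcium response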
Target sequence (Q9QUQ5 whole entry, looked up): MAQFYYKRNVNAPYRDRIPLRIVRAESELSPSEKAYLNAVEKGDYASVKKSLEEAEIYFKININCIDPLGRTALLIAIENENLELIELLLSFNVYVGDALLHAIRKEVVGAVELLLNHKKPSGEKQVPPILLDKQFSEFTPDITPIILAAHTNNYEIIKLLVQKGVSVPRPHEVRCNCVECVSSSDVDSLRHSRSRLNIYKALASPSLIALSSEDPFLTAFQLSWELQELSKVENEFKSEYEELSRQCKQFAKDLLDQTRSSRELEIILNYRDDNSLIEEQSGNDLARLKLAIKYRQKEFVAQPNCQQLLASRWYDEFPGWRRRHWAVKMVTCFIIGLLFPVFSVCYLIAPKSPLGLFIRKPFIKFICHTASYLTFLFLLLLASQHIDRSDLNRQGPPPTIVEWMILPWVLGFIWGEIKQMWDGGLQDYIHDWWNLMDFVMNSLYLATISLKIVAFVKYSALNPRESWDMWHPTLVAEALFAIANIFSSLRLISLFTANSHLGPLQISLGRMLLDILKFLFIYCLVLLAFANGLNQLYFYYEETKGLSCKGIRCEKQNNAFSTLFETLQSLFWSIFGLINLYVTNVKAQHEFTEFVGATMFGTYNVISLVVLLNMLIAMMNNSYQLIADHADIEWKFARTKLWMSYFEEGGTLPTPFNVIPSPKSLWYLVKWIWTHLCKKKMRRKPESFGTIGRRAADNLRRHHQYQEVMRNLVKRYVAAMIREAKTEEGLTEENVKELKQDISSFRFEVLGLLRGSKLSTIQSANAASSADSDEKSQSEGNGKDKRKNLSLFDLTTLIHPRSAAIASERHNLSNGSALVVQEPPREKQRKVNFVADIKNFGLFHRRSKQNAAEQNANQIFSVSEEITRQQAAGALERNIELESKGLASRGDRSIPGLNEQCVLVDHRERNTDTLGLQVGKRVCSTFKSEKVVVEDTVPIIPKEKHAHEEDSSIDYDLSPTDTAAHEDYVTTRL
TRPC6 act = mouse TRPC6 channel activators, primary screen, cell-based, HEK293, membrane potential dye | hit rate 0.13% among 310,000 | HEK293-TRPC6 membrane potential dye fluorescence; active compounds read high | Short transient receptor potential channel 6 (Mus musculus), Q61143 | B-score at 10 µM | AID 2550, 2010;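 active = B-score of the integrated fluorescence ratio above library mean plus 3 SD, and starting fluorescence ratio within library mean plus 5 SD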;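 note: higher score means more depolarization so channel activation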
TRPC6 inh = mouse TRPC6 channel inhibitors, primary screen, cell-based, HEK293, membrane potential dye; hit rate 1.1% among 310,000; ACh-evoked depolarization; active compounds read low; Short transient receptor potential channel 6 (Mus musculus), Q61143; B-score at 10 µM;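 active = B-score under library mean minus 3 SD, initial fluorescence not abnormally high, positive integrated signal ratio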;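 note: B-score derived from integrated fluorescence ratio over the kinetic read; more negative B-score means stronger inhibition of depolarization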
TRPC4 inh = inhibitors of mouse TRPC4 channel, primary screen, Fluo4 calcium, HEK293 TRPC4beta/mu-opioid cells | Short transient receptor potential channel 4 (Mus musculus), Q9QUQ5 | DAMGO-evoked Fluo4 calcium flux; active compounds read low | B-score at 10 µM | hit rate 0.39% among 300,000 | AID 2247, 2010;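 active = B-score over 3 SD under the library average, no early fluorescence shift, positive overall ratio signal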
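System: stable TRPC4beta/mu-opioid receptor HEK293 cells; Dosing: single-point compound dosing; Measured by: Fluo4 Ca2+ flux fluorescence; Read-out basis: per-well B score of integrated baseline-normalized Fluo4 ratio.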
TRPC4 agonist = activators of mouse TRPC4 channel, primary screen, Fluo4 calcium, HEK293 TRPC4beta/mu-opioid cells; Short transient receptor potential channel 4 (Mus musculus), Q9QUQ5; Fluo4 calcium fluorescence; active compounds read high; B-score at 10 µM; hit rate 0.49% among 310,000;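 active = B-score above 5 SD of library B-scores, and initial fluorescence ratio not above library mean plus 5 SD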;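 note: positive B-score marks a calcium rise read as TRPC4 activation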
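Technique: kinetic Fluo4 calcium fluorescence; Test system: TRPC4beta and mu-opioid receptor HEK293 stable cells; Measure: B-scored integrated calcium fluorescence ratio; Benchmarks: low control buffer alone, high control maximal DAMGO; Schedule: 45 min room-temperature Fluo4 loading, 110 s read.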
TRPC4 sel inh 2 = second selectivity test of TRPC6 inhibitors: effect on mouse TRPC4 | shares compounds with TRPC6 inh | HEK293 TRPC4/MOR, membrane potential dye fluorescence; channel activated by saturating DAMGO dose | inhibition, % at 10 µM | hit rate 42% among 920 | AID 2776;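 active = compounds whose fluorescence signal differed from control wells by over 3 SD, either direction, in both duplicate plates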
TRPC4 spec = mouse TRPC4 modulation by TRPC6 hits, confirmation, selectivity assay for TRPC6 inhibitor project, cell-based, HEK293 TRPC4/mu-opioid, membrane potential dye; shares compounds with TRPC6 inh; membrane potential fluorescence; activity change, negative = inhibition, % at 10 µM; hit rate 61% among 920;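 active = rise or fall in signal beyond 3 SD of buffer-only wells in both replicate plates, either sign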;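 note: integrated kinetic ratio of fluorescence range over baseline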
HEK293 MPD ctr 2-1 = nonspecific membrane potential effects, parental HEK293, confirmation, counter-screen for TRPC6 inhibitor project, cell-based, second counter screen | shares compounds with TRPC6 inh | parental HEK293 membrane potential dye fluorescence; maximal acetylcholine challenge after compound addition | signal change vs control, % at 10 µM | hit rate 31% among 920;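 active = membrane potential signal moving either way by over 3 SD of the maximum-effect control, in both duplicate plates, meaning non-specific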
HEK293 MPD ctr-1 = membrane potential modulation in parental HEK293, confirmation, counter-screen for TRPC6 inhibitor project, cell-based. shares compounds with TRPC6 inh. parental HEK293 membrane potential dye fluorescence. membrane potential signal change, % at 10 µM. hit rate 60% among 920;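 active = membrane potential signal shifting up or down by more than 3 SD of buffer-only wells, on both duplicate plates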
HEK293 MPD ctr-2 = parental HEK293 membrane potential modulation, confirmation, counter-screen for TRPC6 modulator project, cell-based; hit rate 51% among 2,400; membrane potential signal change, % at 10 µM; AID 488924, 2010; shares compounds with TRPC6 inh; membrane potential dye fluorescence;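 active = membrane potential signal moves up or down beyond 5 SD from buffer-only wells, on both duplicate plates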
HEK293 MPD ctr 2-2 = second counter-screen for TRPC6 modulators: effect in parental HEK293 cells; shares compounds with TRPC6 inh; membrane potential dye fluorescence; after compound, maximal acetylcholine stimulation; inhibition, % at 10 µM; hit rate 14% among 2,400; AID 488926;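 active = membrane potential signal drops by more than 5 SD from the mean control signal, in both duplicate plates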;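 note: plate controls were acetylcholine ECmax control wells for no effect and buffer only wells for full effect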
TRPC4 ctr mod = TRPC4 modulation by TRPC6 hit compounds, confirmation, selectivity assay for TRPC6 modulator project, cell-based, HEK293 TRPC4/mu-opioid, membrane potential dye, mouse; membrane potential fluorescence; shares compounds with TRPC6 inh; hit rate 69% among 2,400; percent change from control (negative = decrease, positive = increase), % at 10 µM; AID 488927, 2010;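 active = membrane potential signal moved up or down beyond 5 SD of buffer control wells, in both duplicate plates, actives on both sides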;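 note: plate controls were assay buffer wells for no effect and DAMGO maximal-effect wells for full effect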
TRPC4/MOR inh 2 = second check of whether TRPC6 modulators also affect mouse TRPC4. AID 488928. shares compounds with TRPC6 inh. hit rate 55% among 2,400. inhibition, % at 10 µM. HEK293 TRPC4/mu-opioid, membrane potential dye fluorescence; stimulated with maximal-effect DAMGO;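 active = drop in membrane potential signal beyond 5 SD of the control wells in both duplicate plates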;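 note: TRPC4 counter screen for TRPC6 hits run under conditions tuned for TRPC6 not TRPC4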
TRPC6 block conf = mouse TRPC6 channel inhibitors, confirmation, HEK293 cells, membrane potential dye, duplicate | shares compounds with TRPC6 inh | ACh-evoked depolarization | inhibition, % at 10 µM | hit rate 43% among 3,300 | AID 488960, 2010;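 active = fluorescence ratio falls more than 5 SD below the full-stimulation control mean, in both duplicate runs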;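 note: integrated fluorescence ratio of peak minus minimum over baseline after agonist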
TRPC6 act confirm = mouse TRPC6 channel activators, confirmation, HEK293 cells, membrane potential dye, duplicate; shares compounds with TRPC6 inh; HEK293-TRPC6 membrane potential dye fluorescence, FDSS; activation, % at 10 µM; hit rate 11% among 2,800; AID 488961, 2010;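 active = ratio signal rise beyond 5 SD above unstimulated control wells' mean, seen in both duplicate runs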;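 note: plate controls were buffer EC0 wells for no effect and acetylcholine ECmax response for full effect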
The depositor's hits bear a star; i = inactive; / = no result given. This is a sample that favours compounds with a hit; in the whole collection about 2.3% have one here.

SMILES	TRPC4 PAM	TRPC6 act	TRPC6 inh	TRPC4 inh	TRPC4 agonist	HEK293 MPD ctr-2	HEK293 MPD ctr 2-2	TRPC4 ctr mod	TRPC4/MOR inh 2	TRPC6 block conf	TRPC6 act confirm	others
CCN(CC)CCCn1c2c(c(SCC(=O)Nc3cccc4ccccc34)nc1=O)CCC2	i	i	i	i	i	/	/	/	/	/	/
Cc1cc(CNC(=O)COc2ccc(F)cc2Cl)cc(C)c1O	i	i	i	i	i	/	/	/	/	/	/
CCN(CC)c1ccc(NC(=O)C2=CCN(S(=O)(=O)c3ccc(F)cc3)CC2)c(C)c1	i	i	i	i	i	/	/	/	/	/	/
CCN1C(=O)/C(=C/c2ccc(N3CCCC3)cc2)NC1=S	i	30*	i	i	i	359%*	i	235%*	i	i	44%*
COc1ccc(-c2cn[nH]c2-c2ccc(OC)cc2O)cc1	i	i	-5.2*	i	i	i	i	-14%*	48%*	i	i
CCOc1ccc(NC(=O)c2c(NC(=O)CN3CCN(C)CC3)sc3c2CCC3)cc1	i	i	-8.4*	i	i	/	/	/	/	75%*	i	TRPC4 sel inh 2=46%*;TRPC4 spec=-26%*;HEK293 MPD ctr 2-1=i;HEK293 MPD ctr-1=-409%*
CCn1c(SCC(=O)Nc2ccc3c(c2)n(C)c(=O)n3C)nnc1-c1ccncc1	i	12*	i	i	i	246%*	i	36%*	i	i	118%*
COc1ccc(S(=O)(=O)Nc2ccccc2-c2nnn(CC(=O)Nc3ccccc3OC)n2)cc1	i	i	-5.3*	i	i	i	i	i	i	i	i
Cc1cc(NC(=O)CSc2ccccn2)cc(NC(=O)CSc2ccccn2)c1	i	i	i	i	i	/	/	/	/	/	/
CCC(=O)c1ccc(OCC(O)CNCc2ccc(F)cc2)cc1 (stereo not given)	i	i	i	i	i	/	/	/	/	/	/
COc1ccc2cc(S(=O)(=O)N3CCCC3)ccc2c1	i	i	i	i	i	/	/	/	/	/	/
Cc1ccc(S(=O)(=O)NCC(=O)OCC(=O)NC(=O)NC2CCCC2)cc1	i	i	i	i	i	/	/	/	/	/	/
COCCCn1c(=N)c(C(=O)NCc2ccc3c(c2)OCO3)cc2c(=O)n3ccccc3nc21	i	i	-10*	i	i	/	/	/	/	i	i	TRPC4 sel inh 2=64%*;TRPC4 spec=-12%*;HEK293 MPD ctr 2-1=30%*;HEK293 MPD ctr-1=i
COC(=O)c1ccc(N2CCN(C)CC2)c(NC(=O)c2cccnc2)c1	i	i	-8.5*	i	50*	-444%*	84%*	-76%*	56%*	55%*	i
OC(CNCc1ccccc1Cl)C(F)(F)F (stereo not given)	i	i	i	i	i	/	/	/	/	/	/
O=C(c1cccc(Cl)c1)N1CCN(C2CCCCCC2)CC1	i	i	-5.7*	i	i	171%*	i	36%*	i	66%*	/
COc1ccc(S(=O)(=O)N2CCN(CC(=O)NC3CC3)CC2)cc1	i	i	i	i	i	/	/	/	/	/	/
Cc1cc(C)c(S(=O)(=O)N/N=C/c2ccc3c(c2)OCO3)c(C)c1	i	i	i	i	i	/	/	/	/	/	/
COCCCn1c(=N)c(C(=O)NC2CCCCC2)cc2c(=O)n3ccccc3nc21	i	i	-6.1*	i	i	i	i	i	49%*	64%*	i
COc1cc(/C=C2/C(=O)N(c3ccc(Br)cc3)N=C2C)cc(OC)c1OC	i	i	-5.4*	i	i	i	i	i	i	i	i
CCN1CCc2c(OCc3ccccc3)cccc2C1=O	i	i	-5.6*	i	i	126%*	i	21%*	i	i	/
CCN(CC)CCSc1nnc(Nc2ccccc2)n1-c1ccccc1	i	i	-7.8*	i	i	/	/	/	/	i	i	TRPC4 sel inh 2=i;TRPC4 spec=2.4%*;HEK293 MPD ctr 2-1=i;HEK293 MPD ctr-1=3.4%*
Cc1ccc2cc(C=O)c(N3CCOCC3)nc2c1C	i	i	i	i	i	/	/	/	/	/	/
CCc1ccc(/C=C2/SC(=S)N(CCC(=O)NCCCN3CCOCC3)C2=O)cc1	i	i	-5.8*	i	i	i	i	i	45%*	39%*	i
c1ccc(-n2cc(CN3CCCC(CN4CCCC4)C3)c(-c3ccc4c(c3)OCO4)n2)cc1 (stereo not given)	i	i	-5.8*	i	i	i	i	i	73%*	i	i
